Results published in PMC6733264 (ACS chemical biology, 2019).
Each block holds one molecule with its values, some of them ahead of it. Square brackets hold non-standard residues; d marks the D form. Ends that are not written are not given here. PEG = not defined here

How the values were obtained:
[1] = target: full-length (FL) BRAF^G469A (Homo sapiens, UniProt P15056, G469A); assay: ELISA kinase assay of purified full-length BRAF, probing phosphorylated MEK; format: biochemical
full-length (FL) BRAF^WT = full-length (FL) BRAF^WT (Homo sapiens, UniProt P15056); assay: as above; format: biochemical
Chain of full-length (FL) BRAF^WT (P15056 whole entry): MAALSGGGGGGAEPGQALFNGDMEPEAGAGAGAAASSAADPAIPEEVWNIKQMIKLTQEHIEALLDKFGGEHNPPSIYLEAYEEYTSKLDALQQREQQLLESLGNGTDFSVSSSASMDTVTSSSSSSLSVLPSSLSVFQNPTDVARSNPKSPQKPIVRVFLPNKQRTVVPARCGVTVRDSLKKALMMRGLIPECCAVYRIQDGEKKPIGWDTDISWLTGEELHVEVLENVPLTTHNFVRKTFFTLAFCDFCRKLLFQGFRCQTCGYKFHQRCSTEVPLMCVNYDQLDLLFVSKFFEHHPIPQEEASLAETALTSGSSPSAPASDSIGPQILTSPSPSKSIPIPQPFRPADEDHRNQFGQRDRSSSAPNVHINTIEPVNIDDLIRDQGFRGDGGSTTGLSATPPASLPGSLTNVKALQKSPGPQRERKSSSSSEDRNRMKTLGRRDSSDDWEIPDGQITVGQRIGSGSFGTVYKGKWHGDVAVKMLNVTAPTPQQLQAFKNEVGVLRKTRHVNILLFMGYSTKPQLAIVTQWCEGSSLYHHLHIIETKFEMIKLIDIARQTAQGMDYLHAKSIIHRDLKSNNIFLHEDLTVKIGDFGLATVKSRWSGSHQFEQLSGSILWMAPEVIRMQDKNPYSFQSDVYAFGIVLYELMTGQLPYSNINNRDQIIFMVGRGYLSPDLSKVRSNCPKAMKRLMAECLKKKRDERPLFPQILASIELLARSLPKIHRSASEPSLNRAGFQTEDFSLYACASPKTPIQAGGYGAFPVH

HCT116 cells = assay: WST cell viability assay; format: cell-based, human; conditions: concentrations up to 100 μM, 48 hr
[2] = tested on: HEK293 cells transiently transfected with BRAF^WT; assay: Immunoblot of MAPK signaling in transiently transfected HEK293 cells; format: cell-based, human; conditions: for BRAF activity (phospho-MEK1/2): 0, 10, 25, 50, 75, 100 μM for 4 hr, 48 hr post-transfection
HCT-15 cells = assay: WST cell viability assay; format: cell-based, human; conditions: concentrations up to 100 μM, 48 hr
[3] = tested on: HEK293 cells transiently transfected with BRAF^G469A; assay: Immunoblot of MAPK signaling in transiently transfected HEK293 cells; format: cell-based, human; conditions: for BRAF activity (phospho-MEK1/2): 0, 10, 25, 50, 75, 100 μM for 4 hr, 48 hr post-transfection
[4] = tested on: p61 BRAF^V600E in HEK293 cells; assay: Immunoblot of HEK293 cells transfected with p61-BRAF^V600E; format: cell-based, human; conditions: increasing concentrations, 4 hr
Procedure, shortened: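 HEK293 cells were transiently transfected with 6X-His/FLAG-tagged p61-BRAF V600E in pcDNA4/TO. p61 is an aberrantly spliced BRAF of about 61 kDa. Cells were exposed to increasing concentrations of the TAT-tagged test peptide for 4 hr, then lysates were immunoblotted.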

Chain of full-length (FL) BRAF^G469A (P15056 whole entry G469A): as the sequence (P15056 whole entry) above, with G469A counted along it

IC50 [1]: 0.625 to 3.34 µM
IC50 (full-length (FL) BRAF^WT): 2.49 to 4.98 µM
Molecule: THHVNILLFM [R/H-braftide]

Molecule: GRKKRRQRRRPQ [TAT peptide, reference compound]
cell death (HCT116 cells): no cell death was observed
BRAF activity (phospho-MEK1/2) ([2]; immunoblot): no inhibition effect was observed
cell death (HCT-15 cells): no cell death was observed
BRAF activity (phospho-MEK1/2) [3]: no inhibition effect was observed

Molecule: CC(C)(C)c1nc(-c2cccc(NS(=O)(=O)c3c(F)cccc3F)c2F)c(-c2ccnc(N)n2)s1 [dabrafenib, reference compound]
concentration at which dabrafenib alone acts as an inhibitor of MAPK signaling ([2]; 0-10 μM for 1 hr, activates MAPK signaling at lower concentrations): above 10 μM

Molecule: TAT-braftide (GRKKRRQRRRPQ[PEG]TRHVNILLFM; reading uncertain; also: PEG linker between TAT and braftide)
pMEK and pERK levels [4]: decrease in both pMEK and pERK levels
BRAF activity (phospho-MEK1/2) ([2]; immunoblot): significantly reduced the activity of BRAF in a dose-dependent manner
protein levels of overexpressed BRAF and endogenous MEK1 ([2]; 0-100 μM for 4 hr, immunoblot): markedly decreased in a dose-dependent manner
paradoxical effect caused by lower doses of dabrafenib ([2]; pre-treatment with 75 μM for 2 h, then dabrafenib 1 hr): abrogated the paradoxical effect
BRAF activity (phospho-MEK1/2) [3]: significantly reduced the activity of BRAF in a dose-dependent manner
protein levels of overexpressed BRAF and endogenous MEK1 ([3]; 0-100 μM for 4 hr): markedly decreased in a dose-dependent manner
